Experiment [1] concerns the target T1, 5-hydroxytryptamine receptor 1A (Rattus norvegicus, UniProt P19327).
T1 sequence (P19327 whole entry): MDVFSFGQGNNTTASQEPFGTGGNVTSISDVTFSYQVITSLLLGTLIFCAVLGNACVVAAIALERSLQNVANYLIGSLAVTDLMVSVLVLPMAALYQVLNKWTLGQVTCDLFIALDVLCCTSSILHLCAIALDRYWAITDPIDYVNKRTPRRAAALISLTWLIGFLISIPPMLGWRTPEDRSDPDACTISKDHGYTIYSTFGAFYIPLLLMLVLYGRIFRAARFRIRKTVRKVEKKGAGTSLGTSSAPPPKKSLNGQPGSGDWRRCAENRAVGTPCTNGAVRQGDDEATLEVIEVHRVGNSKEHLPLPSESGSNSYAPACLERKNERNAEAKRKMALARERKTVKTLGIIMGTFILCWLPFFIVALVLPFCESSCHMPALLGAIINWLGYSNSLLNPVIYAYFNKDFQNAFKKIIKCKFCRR
Put plainly: Displacement of [3H]-8-OHDPAT from 5-HT1A receptor in rat hippocampal membranes after 30 mins. In kind it is cell membranes, Hippocampus, Membrane.

Experiment [2] deals with T2, Alpha-1A adrenergic receptor (Rattus norvegicus, UniProt P43140).
T2 sequence (P43140 whole entry): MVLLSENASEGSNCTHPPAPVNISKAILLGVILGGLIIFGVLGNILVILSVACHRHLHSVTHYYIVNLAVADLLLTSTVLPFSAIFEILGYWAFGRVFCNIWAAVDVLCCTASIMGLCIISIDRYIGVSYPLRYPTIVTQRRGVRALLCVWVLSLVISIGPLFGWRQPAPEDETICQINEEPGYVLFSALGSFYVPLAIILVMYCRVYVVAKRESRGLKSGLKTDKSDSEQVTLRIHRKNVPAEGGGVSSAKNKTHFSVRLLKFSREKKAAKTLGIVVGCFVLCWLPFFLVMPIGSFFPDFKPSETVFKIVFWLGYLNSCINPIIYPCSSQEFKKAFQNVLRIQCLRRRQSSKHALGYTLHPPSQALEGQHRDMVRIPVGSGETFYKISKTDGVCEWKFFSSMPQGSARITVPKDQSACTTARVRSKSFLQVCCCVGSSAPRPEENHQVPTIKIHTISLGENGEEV
Kind of experiment: Antagonist activity at alpha-1A adrenoreceptor in Sprague-Dawley rat prostate assessed as inhibition of noradrenaline-induced tissue contraction after 30 mins by Schild plot analysis. The conditions noted are these: read-out: pA2 (converted). Also on record: species or system Prostate gland. A digest of the protocol:
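Isolated prostatic portion of vas deferens from 200−250 g rats, in gassed (95% O₂/5% CO₂) physiological salt solution at pH 7.4 with desipramine 0.01 μM. Cumulative isotonic (−)-noradrenaline curves were run at 30 min intervals, the first discarded and the second taken as control, then a third after 30 min with antagonist. pA₂ from Schild plot, at least three antagonist concentrations, each tested 3−5 times.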

In experiment [3] the target is T3, Alpha-1D adrenergic receptor (Rattus norvegicus, UniProt P23944).
T3 sequence (P23944 whole entry): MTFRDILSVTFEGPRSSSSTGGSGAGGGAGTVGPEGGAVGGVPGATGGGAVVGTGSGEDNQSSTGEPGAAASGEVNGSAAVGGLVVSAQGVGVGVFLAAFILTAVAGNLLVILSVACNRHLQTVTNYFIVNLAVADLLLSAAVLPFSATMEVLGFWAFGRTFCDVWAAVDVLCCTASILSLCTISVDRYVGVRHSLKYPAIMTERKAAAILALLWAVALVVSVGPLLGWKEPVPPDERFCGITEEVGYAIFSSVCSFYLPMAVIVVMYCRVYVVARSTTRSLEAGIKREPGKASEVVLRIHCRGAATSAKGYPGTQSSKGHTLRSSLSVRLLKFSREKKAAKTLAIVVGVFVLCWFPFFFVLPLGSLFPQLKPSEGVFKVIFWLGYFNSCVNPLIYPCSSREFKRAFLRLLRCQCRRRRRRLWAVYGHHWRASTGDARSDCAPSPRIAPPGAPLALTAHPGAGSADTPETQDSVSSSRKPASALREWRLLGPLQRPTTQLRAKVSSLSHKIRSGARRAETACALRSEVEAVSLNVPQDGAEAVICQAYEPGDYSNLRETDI
Put plainly: Antagonist activity at alpha-1D adrenoreceptor in Sprague-Dawley rat thoracic aorta assessed as inhibition of noradrenaline-induced tissue contraction after 30 mins by Schild plot analysis. The note with it: read-out: pA2 (converted). A digest of the protocol:
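Endothelium-denuded helicoid aortic strips, about 1.5 cm, with denudation confirmed by absent acetylcholine relaxation. Strips were equilibrated ≥1 h at 1 g tension and cumulative (−)-noradrenaline curves recorded, the first two discarded and the third taken as control; a fourth followed 30 min antagonist equilibration. pA₂ from Schild plot, 3−5 repeats per concentration.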

Experiment [4] concerns the target T4, Alpha-1B adrenergic receptor (Rattus norvegicus, UniProt P15823).
T4 sequence (P15823 whole entry): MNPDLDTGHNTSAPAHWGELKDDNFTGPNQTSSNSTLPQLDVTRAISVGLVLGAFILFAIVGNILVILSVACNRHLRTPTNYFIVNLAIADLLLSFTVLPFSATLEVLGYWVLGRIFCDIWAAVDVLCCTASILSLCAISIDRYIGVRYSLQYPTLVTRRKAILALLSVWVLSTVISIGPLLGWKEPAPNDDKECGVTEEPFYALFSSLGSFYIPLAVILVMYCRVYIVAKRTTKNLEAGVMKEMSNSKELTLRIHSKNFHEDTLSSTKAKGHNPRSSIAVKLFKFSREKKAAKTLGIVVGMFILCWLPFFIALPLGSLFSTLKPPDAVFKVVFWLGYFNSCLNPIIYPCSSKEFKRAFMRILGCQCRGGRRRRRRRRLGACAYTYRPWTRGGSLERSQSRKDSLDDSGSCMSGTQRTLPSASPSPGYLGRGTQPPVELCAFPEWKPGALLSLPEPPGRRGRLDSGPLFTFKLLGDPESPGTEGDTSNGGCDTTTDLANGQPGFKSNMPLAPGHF
Put plainly: Antagonist activity at alpha-1B adrenoreceptor in Sprague-Dawley rat spleen assessed as inhibition of phenylephrine-induced tissue contraction after 30 mins by Schild plot analysis. The conditions noted are these: read-out: pA2 (converted). A digest of the protocol:
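Spleen from 250−300 g rats in gassed physiological salt solution with desipramine 0.01 μM and propranolol 1 μM. Isometric cumulative phenylephrine curves were run at 30 min intervals, the first discarded and the second taken as control, then a new curve after 30 min antagonist equilibration. pA₂ from Schild plot, at least three antagonist concentrations, each tested 3−5 times.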

The species named for another experiment is Cavia porcellus. Put plainly: Inverse agonist activity at alpha-1 receptor in guinea pig thoracic aorta assessed as inhibition of calcium-induced increase in resting tension at 10 nM relative to control. In kind it is tissue-based. In short, it runs like this:
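Guinea pig thoracic aortic strips in Krebs at 37 °C, equilibrated 1 h at 1 g tension, then given (−)-noradrenaline 1 μM. Internal Ca²⁺ stores were depleted by repeated agonist in Ca²⁺-free Krebs with 0.1 mM EDTA. After 30 min with antagonist at 10 nM, 1.8 mM Ca²⁺ was added. Read-out: % decrease of Ca²⁺-induced increase in resting tension versus no-agent reference.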

Regarding `COc1ccc2c(c1OCCNC[C@H]1COc3ccccc3O1)NCC2.Cl.Cl`, the affinity in experiment [1] corresponds to a Ki of 110 nM. The results for the Kb in experiment [2], in experiment [3] and in experiment [4] were 3.63 nM, 2.4 nM and 0.832 nM, respectively. Moreover, the inhibition (usually the relative decrease from the control value, in per cent) in the experiment filed under Cavia porcellus stood at 100%.

`COc1ccc2ccoc2c1OCCNC[C@H]1COc2ccccc2O1.Cl`: in experiment [1], the Ki (usually a dissociation constant, usually derived from enzyme kinetics or from competition with a known ligand) is 2.57 nM. The results for the Kb in experiment [2], in experiment [3] and in experiment [4] were 1.95 nM, 0.977 nM and 2.09 nM, respectively. The inhibition in the experiment listed under Cavia porcellus amounted to 0%.

In experiment [1], `COc1ccc2cc[nH]c2c1OCCNC[C@H]1COc2ccccc2O1` had a Ki of 339 nM. Besides, the Kb is 13.2 nM in experiment [2], 3.02 nM in experiment [3] and 17 nM in experiment [4]. Further, the inhibition in the experiment listed under Cavia porcellus came to 25%.

`COc1ccc2c(c1OCCNC[C@H]1COc3ccccc3O1)OCC2.Cl`: the Ki in experiment [1] is 46.8 nM. Also, the Kb was 13.2 nM in experiment [2], 0.263 nM in experiment [3] and 3.24 nM in experiment [4]. For the same molecule, in the experiment listed under Cavia porcellus, the inhibition was found to be 0%.

Values taken from ChEMBL document CHEMBL2417545, “6-methoxy-7-benzofuranoxy and 6-methoxy-7-indolyloxy analogues of 2-[2-(2,6-Dimethoxyphenoxy)ethyl]aminomethyl-1,4-benzodioxane (WB4101):1 discovery of a potent and selective α1D-adrenoceptor antagonist” (J Med Chem, 2013).
